From ChEMBL document CHEMBL1157145, “Cytotoxic activity of proflavine diureas: synthesis, antitumor, evaluation and DNA binding properties of 1',1''-(acridin-3,6-diyl)-3',3''-dialkyldiureas” (Bioorg Med Chem, 2008)
Active and inactive are the calls of the source. The rule behind the calls is not given here.

Columns and labels:
HeLa [1] = test: Antiproliferative activity against human HeLa cells assessed as decrease in total cell population at 5.50 uM after 24 hrs; assay type: functional; parameters: scale not given: the % may be the effect or the level left
In short: (§1)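 Cells seeded (8 · 10^5 per 60 mm dish), allowed to settle 24 h at 37 °C, 5% CO2, then treated with a single concentration for 24 or 48 h. Adherent and floating cells counted by Coulter counter. Total cell number given as % of untreated control; floating cells as % of total cell number.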

HeLa [2] = test: Induction of apoptosis in human HeLa cells at 5.50 uM after 48 hrs; assay type: functional
In short: (§2)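 After 24 or 48 h of drug exposure, all cells were collected, combining trypsinised adherent cells with floating cells from the medium. Cells (1 × 10^6) were fixed in cold 70% ethanol overnight at −20 °C and stained with DAPI (10 µg/mL) for 30 min in the dark at RT. Under fluorescence microscopy, 300 cells per sample were scored, with condensed or fragmented nuclei counted as apoptotic.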

HCT-116 [3] = test: Induction of apoptosis in human HCT116 cells at 77 uM after 24 hrs; assay type: functional; in short: as §2
HeLa [4] = test: Cell cycle arrest in human HeLa cells assessed as accumulation at G0/G1 phase at 5.50 uM after 24 hrs; assay type: functional
In short: (§3)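 Cells seeded at 8 · 10^5 per 60 mm dish, allowed to settle 24 h (37 °C, 5% CO2), then exposed to the drug for 24 or 48 h. Adherent plus floating cells (5 · 10^5) were fixed in cold 70% ethanol at −20 °C overnight, treated with RNase A (100 µg/mL) and stained with propidium iodide (20 µg/mL) in Vindelov's solution for 30 min at RT. Flow cytometry used 488 nm excitation, FL-2 at 585 ± 21 nm, and histograms were modelled for G0/G1, S and G2/M fractions.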

DNA [5] = test: Binding affinity to calf thymus DNA at 50 uM by circular dichroism spectrophotometric titration; assay type: nucleic-acid assay; details: Bos taurus
HCT-116 [6] = test: Induction of DNA fragmentation in human HCT116 cells after 24 hrs; assay type: functional, cell-based
In short: (§4)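 HCT-116 cells were treated for 24 or 48 h. Adherent and floating cells (5 × 10^5) were pooled, fixed in cold 70% ethanol and held overnight at −20 °C. Samples were treated with RNase A (100 µg/mL) and stained with propidium iodide (20 µg/mL) in Vindelov's solution for 30 min at RT. Flow cytometry used 488 nm excitation with emission at 585 nm. Subdiploid (subG0/G1) particles were scored on a logarithmic scale, with debris gated out on FSC × SSC.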

HeLa [7] = test: Cell cycle arrest in human HeLa cells assessed as accumulation at G0/G1 phase at 5.50 uM after 48 hrs; assay type: functional; in short: as §3
HeLa [8] = test: Antiproliferative activity against human HeLa cells assessed as increase of floating cells in total cell population at 5.50 uM after 48 hrs; assay type: functional; in short: as §1
HeLa [9] = test: Cell cycle arrest in human HeLa cells assessed as accumulation at S phase at 5.50 uM after 48 hrs; assay type: functional; in short: as §3
HCT-116 [10] = test: Antiproliferative activity against human HCT116 cells assessed as increase of floating cells in total cell population at 77 uM after 24 hrs; assay type: functional; in short: as §1
HCT-116 [11] = test: Antiproliferative activity against human HCT116 cells assessed as increase of floating cells in total cell population at 77 uM after 48 hrs; assay type: functional; in short: as §1
HCT-116 [12] = test: Cell cycle arrest in human HCT116 cells assessed as accumulation at G2/M phase at 77 uM after 24 hrs; assay type: functional; in short: as §3
HCT-116 [13] = test: Cell cycle arrest in human HCT116 cells assessed as accumulation at G2/M phase at 77 uM after 48 hrs; assay type: functional; in short: as §3
HCT-116 [14] = test: Antiproliferative activity against human HCT116 cells assessed as decrease in total cell population at 77 uM after 48 hrs; assay type: functional; parameters: scale not given: the % may be the effect or the level left; in short: as §1
HCT-116 [15] = test: Antiproliferative activity against human HCT116 cells assessed as decrease in total cell population at 77 uM after 24 hrs; assay type: functional; parameters: scale not given: the % may be the effect or the level left; in short: as §1
HeLa [16] = test: Cell cycle arrest in human HeLa cells assessed as accumulation at G2/M phase at 5.50 uM after 24 hrs; assay type: functional; in short: as §3
HeLa [17] = test: Cytotoxicity against human HeLa cells after 72 hrs by MTT assay; assay type: functional, cell-based
HCT-116 [18] = test: Cell cycle arrest in human HCT116 cells assessed as accumulation at G0/G1 phase at 77 uM after 48 hrs; assay type: functional; in short: as §3
HeLa [19] = test: Cell cycle arrest in human HeLa cells assessed as accumulation at S phase at 5.50 uM after 24 hrs; assay type: functional; in short: as §3
HeLa [20] = test: Cytotoxicity against human HeLa cells after 48 hrs by MTT assay; assay type: functional, cell-based
HCT-116 [21] = test: Cytotoxicity against human HCT116 cells after 48 hrs by MTT assay; assay type: functional, cell-based; details: HCT-116, 48 h
HeLa [22] = test: Antiproliferative activity against human HeLa cells assessed as increase of floating cells in total cell population at 5.50 uM after 24 hrs; assay type: functional; in short: as §1
HeLa [23] = test: Antiproliferative activity against human HeLa cells assessed as decrease in total cell population at 5.50 uM after 48 hrs; assay type: functional; parameters: scale not given: the % may be the effect or the level left; in short: as §1
DNA [24] = test: Binding affinity to calf thymus DNA at 4 uM by fluorescence spectrophotometric titration; assay type: nucleic-acid assay; details: Bos taurus
In short: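 ctDNA sonicated in TE buffer, concentration taken from A260 and given in base pairs. Compound (4 µM) in 0.01 M Tris, pH 7.4, 25 °C titrated with ctDNA (0–55 µM bp) until spectra stopped changing. Excitation 424 nm, slit widths 10 nm; binding constant derived from the change in emission.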

HeLa [25] = test: Cell cycle arrest in human HeLa cells assessed as accumulation at G2/M phase at 5.50 uM after 48 hrs; assay type: functional; in short: as §3
HCT-116 [26] = test: Cell cycle arrest in human HCT116 cells assessed as accumulation at G0/G1 phase at 77 uM after 24 hrs; assay type: functional
In short: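 Adherent plus floating cells (5 · 10^5) collected 24 or 48 h after treatment, fixed in cold 70% ethanol at −20 °C overnight, washed in PBS. RNase A (100 µg/mL) and propidium iodide (20 µg/mL) in Vindelov's solution, 30 min at RT. Flow cytometry with 488 nm excitation, emission 585 ± 21 nm; % cells per cycle phase from DNA content histograms.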

HCT-116 [27] = test: Cytotoxicity against human HCT116 cells after 72 hrs by MTT assay; assay type: functional, cell-based; details: Homo sapiens, HCT-116, 72 h
HCT-116 [28] = test: Induction of apoptosis in human HCT116 cells at 77 uM after 48 hrs; assay type: functional; in short: as §2
HCT-116 [29] = test: Induction of DNA fragmentation in human HCT116 cells after 48 hrs; assay type: functional, cell-based; in short: as §4
HCT-116 [30] = test: Cell cycle arrest in human HCT116 cells assessed as accumulation at S phase at 77 uM after 24 hrs; assay type: functional; in short: as §3
HCT-116 [31] = test: Cell cycle arrest in human HCT116 cells assessed as accumulation at S phase at 77 uM after 48 hrs; assay type: functional; in short: as §3

- Activity (DNA [5]): Active
- K (DNA [24]): 2.4 ×10⁵ /M
Compound: CCCCNC(=O)Nc1ccc2cc3ccc(NC(=O)NCCCC)cc3nc2c1.Cl
- Activity (HeLa [1]): 92.75%
- Activity (HeLa [2]): 0.44%
- Activity (HCT-116 [3]): 9.67%
- Activity (HeLa [4]): 61.17%
- Activity (HCT-116 [6]): Active
- Activity (HeLa [7]): 74.91%
- Activity (HeLa [8]): 3.93%
- Activity (HeLa [9]): 15.5%
- Activity (HCT-116 [10]): 51.08%
- Activity (HCT-116 [11]): 33.41%
- Activity (HCT-116 [12]): 37.51%
- Activity (HCT-116 [13]): 28.85%
- Activity (HCT-116 [14]): 27.58%
- Activity (HCT-116 [15]): 47.4%
- Activity (HeLa [16]): 13.88%
- IC50 (HeLa [17]): 11.5 µM
- Activity (HCT-116 [18]): 43.91%
- Activity (HeLa [19]): 24.95%
- IC50 (HeLa [20]): 5.41 µM
- IC50 (HCT-116 [21]): 77 µM
- Activity (HeLa [22]): 4.03%
- Activity (HeLa [23]): 96.5%
- Activity (HeLa [25]): 9.6%
- Activity (HCT-116 [26]): 39.97%
- IC50 (HCT-116 [27]): 43.9 µM
- Activity (HCT-116 [28]): 3.89%
- Activity (HCT-116 [29]): Active
- Activity (HCT-116 [30]): 22.52%
- Activity (HCT-116 [31]): 27.24%
